# Bioassay records (PubChem)
# NPR2 activator = GC-B (human) receptor activation; P20594; HEK293-GC-B cells, CNP EC30, cGMP TR-FRET; 0% at EC30 CNP, 100% saturating CNP; activation, % at 10 µM; 370,000 tested, 0.11% active; AID 1920062;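 active means activation at 10 µM reaching about 35% in either raw or pattern-adjusted values, limit read from the data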
# FN deposition inh = fibronectin deposition inhibition; AH1F fibroblasts, Alexa488-fibronectin deposition fluorescence, overnight; inhibition, % at 12.6 µM; 350,000 tested, 0.086% active; AID 743247;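 active means mean inhibition across replicates of 30% or more, regardless of how many single replicates reach that level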;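 further: positive control wells lacked labelled fibronectin entirely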
#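 Assay system: AH1F fibroblast monolayer, labelled fibronectin deposition. Amount: 10000 cells per well. Also added: labelled fibronectin 24 nM. Compound: single-point pinned compound. Incubation: cell attachment 1 h, compound and FN exposure overnight. Detection: fluorescence after three HBSS washes, excitation 485 nm, emission 525 nm. Read-out: inhibition of fibronectin deposition signal.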
# CaV13 FRET inh = Primary screen for inhibitors of IQ motif and Ca2+-dependent inactivation inhibitor domain binding in CACNA1D, Förster resonance energy transfer in living cells, … | HEK cells, CFP/YFP FRET ICDI-IQ, plate reader, 10 min; percent FRET-ratio fall versus neutral wells | inhibition, % at 12.3 µM | 340,000 tested, 0.098% active | AID 743397;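 active means mean replicate inhibition of at least 30% and at least 1% of replicates passing that level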;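 further: 0% = median of the neutral control wells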
# NSD2 inh = inhibitors of human histone methyltransferase NSD2. O96028. 310,000 tested, 0.54% active. NSD2 peptide methylation, AlphaScreen, 120 min. inhibition, % at 12.5 µM; in the data active means inhibition above about 50%
# CASP6 VEID inh = caspase-6 (human) enzyme inhibition; P55212; purified caspase-6, Z-VEID-R110 cleavage fluorescence; inhibition, % at 12.5 µM; 350,000 tested, 0.53% active;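 active means mean inhibition across replicates at least about 35%, with every replicate also reaching that limit, limit read from the data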;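 further: 0% = median of neutral control wells and 100% = no fluorescence left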
# GC-A act = GC-A (human) enzyme activation; 370,000 tested, 0.14% active; AID 1671463; HEK293 GC-A cells, cGMP TR-FRET, EC30 ANP; 0% at EC30 ANP, 100% saturating ANP; activation, % at 10 µM; in the data active means activation above about 40%
# * = called active by the depositor; · = no result given; + = active, no number. The list is not random: actives were taken first. Their share in the collection is about 0.99%.
SMILES,NPR2 activator,FN deposition inh,CaV13 FRET inh,NSD2 inh,CASP6 VEID inh,GC-A act
O=C1CCc2cc(Br)ccc2O1,0.1,10.2,-11.3,·,45.2*,0.7
O=C(Nc1ccc(C(=O)N2CCCC2)cc1)c1ccc2c(c1)OCO2,-0.2,·,-7.6,2.7,44.3*,-1.1
Clc1ccc(-c2nnc(SCc3ccon3)o2)c(Cl)c1,-3.7,·,·,6.6,·,21.1
CCc1ccccc1NC(=O)CNC(=O)CCc1nc2sc3c(c2c(=O)[nH]1)CCCC3,1.1,0.1,-2.6,4.8,36.5*,-2.9
CCC(=O)c1cn(CC(=O)NCc2ccco2)c2ccccc12,-6.2,·,-5.4,-1.6,·,-4.4
COc1ccccc1NC1=C(N2CCCCC2)C(=O)c2ccccc2C1=O,·,·,·,93.2*,·,·
COc1cc2c(cc1OC)C(c1ccc(Br)cc1)NCC2 (stereo unspecified),-6.8,4.6,-2.0,2.4,-1.4,-11.0
CC(=O)Nc1cc(-c2cccc(N)c2)cn2c(-c3ccc(C(C)=O)cc3)cnc12,34.5*,-1.8,-7.0,-0.6,3.8,5.8
COc1cc(Br)cc(CN2CCN(C/C=C/c3ccccc3)CC2)c1O,-7.3,·,-7.1,-1.5,38.4*,1.1
CCCCNC(=O)NC1(C(F)(F)F)Oc2ccccc2O1,0.8,·,·,-1.4,·,1.5
COc1ccc(-c2csc(NC(C)c3nc4cc(C(=O)NCCCO)ccc4n3Cc3ccc(C)cc3)n2)cc1 (stereo unspecified),46.6*,-6.1,-9.8,·,-5.3,35.0
CCOC(=O)/C=C(\C)Sc1cc(=O)oc2ccccc12,·,-2.5,-4.9,-1.1,·,·
C[C@@H]1CN([C@H](C)CO)C(=O)c2cc(NC(=O)CCN3CCOCC3)ccc2O[C@H]1CN(C)C(=O)Nc1ccc(F)cc1,·,1.2,·,·,0.8,·
C[C@H](CO)N1C[C@H](C)[C@@H](CN(C)C(=O)Nc2cccc3ccccc23)Oc2c(NC(=O)C3CCOCC3)cccc2C1=O,·,0.9,·,·,51.8*,·
Cc1ccc(S(=O)(=O)Nc2ccc3c(c2)C(=O)N([C@H](C)CO)C[C@H](C)[C@@H](CN(C)S(C)(=O)=O)OCCCC[C@H](C)O3)cc1,·,6.2,·,·,-1.0,·
CN(C)c1ccc(C=c2c3cc(O)ccc3n3c2cc(-c2ccccc2)[n+]3C)cc1,-6.7,8.5,-10.7,42.9,95.2*,-37.8
Cc1cccc(NC(=O)Nc2ccc(S(=O)(=O)Nc3onc(C)c3C)cc2)c1,7.0,36.6*,-2.7,-1.1,2.3,3.0
CC(C)NC(=O)N(C)C[C@H]1Oc2ccc(NS(=O)(=O)c3cn(C)cn3)cc2C(=O)N([C@@H](C)CO)C[C@H]1C,·,15.8,·,·,0.3,·
O=S(=O)(c1cccc(F)c1)N1CC[C@@H]2[C@@H](CO)Nc3ccc(C#Cc4cccc(F)c4)cc3[C@@H]21,·,-5.8,·,·,·,·
CCn1cc(CNC(=S)Nc2cccc3ccccc23)cn1,0.1,·,-6.5,-0.1,53.4*,1.2
COc1ccccc1N(Cc1ccccc1)S(=O)(=O)c1cccc(C(=O)Nc2ccccn2)c1,3.6,·,·,0.8,39.4*,-1.8
O=C(CSc1nnc(-c2ccccc2)n1-c1ccccc1)c1ccc[nH]1,1.2,33.1*,-3.4,1.8,·,-9.8
O=C(/C=C/c1ccccc1Cl)Nc1cccc(S(=O)(=O)NC2=NCCCCC2)c1,-9.2,-1.4,-3.0,-2.3,·,-10.1
O=C(CCSC1=NCCCN1)c1ccc(F)cc1,-1.2,11.4,-6.7,1.1,-3.7,78.3*
COc1ccc(COc2cc(-c3cccc(OC)c3)nc3ccc(NC(=O)c4ccccc4)cc23)cc1,43.9*,-3.3,10.2,·,1.7,40.3*
SMILES,NPR2 activator,FN deposition inh,CaV13 FRET inh,NSD2 inh,CASP6 VEID inh,GC-A act
CC1CCCCN1Cc1c(O)ccc2c(=O)c(-c3nc4ccccc4s3)coc12 (stereo unspecified),-3.7,1.8,44.4*,5.9,6.6,2.7
CCOc1ccc(C(=O)Nc2cccc(C(=O)Nc3cc(C)ccn3)c2)cc1,·,·,·,-1.4,·,·
C[n+]1c(-c2ccccc2)cc2c(=Cc3ccc([N+](=O)[O-])cc3)c3ccccc3n21,-2.2,3.5,-10.9,-0.6,82.7*,5.4
Cc1ccc(S(=O)(=O)N[C@@H]2CC[C@@H](CC(=O)NCCCN(C)C)O[C@H]2CO)cc1,·,·,·,·,-2.5,·
Cn1c2ccccc2c2cc(/C=N/NC(=O)c3cc(O)ccc3O)ccc21,-8.0,·,·,-1.0,48.2*,-10.2
COCc1cc(C)nc(SCC(=O)Oc2ccccc2)c1C#N,-2.5,-10.4,-1.8,-7.6,-3.1,3.6
CCOC(=O)/C=C(\C)Sc1cc(O)c2ccccc2c1O,-3.7,8.3,-19.0,·,94.0*,3.3
Cc1cccn2c(=O)c3cc(C#N)c(=NC(=O)c4ccco4)n(Cc4ccco4)c3nc12,0.9,4.1,11.1,8.6,67.1*,-13.2
O=C(C1CCN(c2ccc(N3CCOCC3)nn2)CC1)N1CCc2ccccc2C1,1.5,·,-7.1,4.4,55.9*,-1.3
O=C(N/N=C/c1cccc(O)c1)c1ccccc1O,-5.8,2.2,3.3,-0.8,48.7*,3.0
CN(C)C(=O)c1cccc(-c2ccccc2[C@@H]2[C@@H](C#N)N(C(=O)C3CCCCC3)[C@H]2CO)c1,·,3.0,·,·,0.7,·
O=C1CCC(=O)N1CCC(c1ccc(F)cc1)c1ccco1 (stereo unspecified),3.2,·,-7.6,5.8,5.2,0.5
COc1ccc2cc(C(c3nnnn3C3CCCC3)N3CCc4ccccc4C3)c(=O)[nH]c2c1 (stereo unspecified),-3.8,-7.9,-4.5,0.3,46.7*,1.6
O=C(/C=C/c1cccs1)N1CCCCC1,-2.5,1.0,-5.2,-1.0,-0.3,-0.6
COc1cc(/C=C2\C(=N)N3N=C(S(C)(=O)=O)SC3=NC2=O)ccc1OC(=O)c1ccco1,3.1,-2.7,-3.2,48.1,41.1*,0.8
O=C(C[C@@H]1C[C@H]2c3cc(NC(=O)C4CCOCC4)ccc3O[C@H]2[C@H](CO)O1)NCC1CC1,·,-6.4,·,·,-1.5,·
CN1C(=O)c2cc(NC(=O)Cc3cccs3)ccc2OC[C@H]2O[C@@H](CC(=O)NCC3CC3)CC[C@@H]21,·,4.0,·,·,1.4,·
O=C1NC[C@@H](CCCCN2CCN(CCc3ccc(O)cc3)C(=O)C2=O)N(CCc2ccc(O)cc2)C1=O,0.6,2.2,-7.0,·,39.7*,5.2
CCOc1ccc2nc(NCCNC(=O)CC)c(C#N)cc2c1,-2.3,·,33.1*,-3.3,·,0.8
CC(C)NC(=O)Nc1ccc2c(c1)C(=O)N([C@@H](C)CO)C[C@@H](C)[C@@H](CN(C)Cc1ccc(C(=O)O)cc1)O2,·,·,·,·,4.2,·
O=C(O)C1=C2C(=O)Nc3cccc(c32)C2(C1)C(=O)Nc1ccccc12 (stereo unspecified),-0.9,6.9,-13.3,·,60.1*,-1.2
O=C(c1ccccc1)c1cccc(C(=O)c2ccccc2)c1,·,·,·,-5.9,·,·
